Screening data deposited in PubChem BioAssay by several laboratories.
ABCG2 block = ABCG2 efflux pump inhibitors, primary screen, multiplex with ABCB1, IgMXP3 cells, flow cytometry; 0.1% of 190,000 active; JC-1 efflux; Broad substrate specificity ATP-binding cassette transporter ABCG2 (Homo sapiens), Q9UNQ0; inhibition, % at 6.6 µM; AID 1325, 2008;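 active = inhibition above 80%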;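 also: 0% = DMSO and 100% = nicardipine control wells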
Target sequence (Q9UNQ0 whole entry, looked up): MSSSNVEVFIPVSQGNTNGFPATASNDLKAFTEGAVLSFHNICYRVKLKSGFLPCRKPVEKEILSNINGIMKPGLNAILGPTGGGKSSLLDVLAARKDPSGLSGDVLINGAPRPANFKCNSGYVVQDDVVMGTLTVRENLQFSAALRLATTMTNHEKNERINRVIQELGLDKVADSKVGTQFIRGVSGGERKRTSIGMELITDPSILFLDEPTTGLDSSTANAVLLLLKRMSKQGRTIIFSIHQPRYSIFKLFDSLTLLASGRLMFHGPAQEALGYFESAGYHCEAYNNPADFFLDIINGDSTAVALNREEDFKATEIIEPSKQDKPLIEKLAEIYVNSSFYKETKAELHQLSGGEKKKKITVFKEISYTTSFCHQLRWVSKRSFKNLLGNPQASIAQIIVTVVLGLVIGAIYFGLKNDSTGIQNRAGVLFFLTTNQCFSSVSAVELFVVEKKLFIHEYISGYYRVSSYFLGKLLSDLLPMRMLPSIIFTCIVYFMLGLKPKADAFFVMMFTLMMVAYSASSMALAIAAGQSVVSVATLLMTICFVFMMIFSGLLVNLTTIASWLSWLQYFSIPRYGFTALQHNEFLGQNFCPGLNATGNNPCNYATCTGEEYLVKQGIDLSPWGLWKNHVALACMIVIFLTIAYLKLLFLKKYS
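Test system: IgMXP3 (ABCG2) plus far-red-tagged CCRF-Adr (ABCB1) cells. Reagent: JC-1 dye as substrate. Timing: 10 min exposure at 25 °C with rotation, no wash. Measured by: flow cytometric JC-1 green MFI at 530 nm. Read-out: percent efflux inhibition, scaled nicardipine 100% to DMSO 0%. Control set: nicardipine and DMSO wells.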
NCF1 inh = p47phox/p22phox peptide binding inhibitors, primary screen, biochemical, uHTS, NADPH oxidase regulatory subunit; Neutrophil cytosol factor 1 (Homo sapiens), P14598; fluorescence polarization, 2 h; inhibition, % at 24.7 µM; 0.53% of 220,000 active;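 active = inhibition above about 30%, limit read from the data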;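 also: 0% = p47phox with labelled peptide and 100% = labelled peptide alone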
Arbovirus inh = antivirals against arbovirus infection, primary screen, cell-based, full library, 10K replicate subset | arbovirus infection cell-based antiviral screen | inhibition, % at 10 µM | 0.37% of 200,000 active | AID 1251, 2008; in the data active = inhibition above about 30%
Furin inhibitor = human furin inhibitors, primary screen, biochemical, fluorescence intensity; inhibition, % at 20 µM or 30 µM; P09958; AID 463115, 2010; purified furin, fluorogenic substrate cleavage; 0.061% of 220,000 active; in the data active = inhibition above about 25%
HSV augment = enhancers of HSV replication in host cells, fold increase, host cell viability; HSV replication augmentation in cells; maximum fold increase; 0.005% of 220,000 active; AID 1956, 2009; in the data active = maximum fold increase above about 1.5; tested in PC3 cells
ABCB1 inh = ABCB1 efflux pump inhibitors, primary screen, cell-based, multiplex, flow cytometry, ABCG2 counter-screen. 0.067% of 190,000 active. CCRF-Adr cells, JC-1 efflux. AID 1326, 2008. inhibition, % at 6.6 µM; in the data active = inhibition above about 40%;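 also: 0% = vehicle and 100% = reference inhibitor; higher value means more JC-1 retained so stronger ABCB1 efflux block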
Starred values were filed as active, the others as inactive. This is a sample that favours compounds with a hit; in the whole collection about 0.95% have one here.

Results for COc1cc(CC(=O)OCC(=O)Nc2ccc(Cl)c(S(=O)(=O)N(C)C)c2)cc(OC)c1OC ?
NCF1 inh: 33.6*; Furin inhibitor: -20.1; HSV augment: inactive

Results for C=CCn1c(SCC(=O)c2[nH]c(C)c(C(C)=O)c2C)nnc1-c1ccncc1 ?
ABCG2 block: 0.7; NCF1 inh: -8.2; Arbovirus inh: -0.9; Furin inhibitor: -11.9; HSV augment: inactive; ABCB1 inh: -0.1

What do the screens show for `CCCc1cc(=O)[nH]c(SCC(=O)c2cc(C)n(-c3c(C)n(C)n(-c4ccccc4)c3=O)c2C)n1`?
ABCG2 block: 5.2; NCF1 inh: -1.4; Arbovirus inh: 3.2; Furin inhibitor: -25.5; HSV augment: inactive; ABCB1 inh: 0.4

Results for COC(=O)c1sccc1NC(=O)CNC(=O)c1ccccc1 ?
ABCG2 block: 4.9; NCF1 inh: -0.5; Arbovirus inh: 3.8; Furin inhibitor: -14.7; HSV augment: inactive; ABCB1 inh: 1.1

How did Cn1c(-c2cnn(-c3ccccc3)c2-n2cccc2)n[nH]c1=S do in these assays?
ABCG2 block: 1.4; NCF1 inh: 5.0; Arbovirus inh: -0.6; Furin inhibitor: -18.6; HSV augment: inactive; ABCB1 inh: 0.3

How did CCN(CC)CCOc1ccc(/C(=C(/Cl)c2ccccc2)c2ccccc2)cc1 do in these assays?
ABCG2 block: -0.9; NCF1 inh: 50.6*; Arbovirus inh: -29.7; Furin inhibitor: -26.4; HSV augment: inactive; ABCB1 inh: 1.0

Results for CC(C)(C)c1cc(OS(C)(=O)=O)ccc1O ?
ABCG2 block: 2.1; NCF1 inh: 31.5*; Arbovirus inh: -4.0; Furin inhibitor: -24.9; HSV augment: inactive; ABCB1 inh: 0.7

Results for O=C(Nc1c2c(nn1-c1ccc(F)cc1)CS(=O)(=O)C2)c1ccc(S(=O)(=O)N2CCOCC2)cc1 ?
ABCG2 block: 0.8; NCF1 inh: 11.9; Arbovirus inh: -0.5; Furin inhibitor: -13.7; HSV augment: inactive; ABCB1 inh: 0.0

What do the screens show for `O=C(N=C1N=C2C=CC(Br)=CN2Cc2ccccc21)c1ccc([N+](=O)[O-])cc1[N+](=O)[O-]`?
NCF1 inh: -2.5; Furin inhibitor: -9.3; HSV augment: inactive

What do the screens show for `COc1ccc(/C=C/C(=O)NCc2cn(C)nc2C)cc1COc1ccc(Cl)cc1Br`?
ABCG2 block: 17.0; NCF1 inh: -4.1; Arbovirus inh: -3.6; Furin inhibitor: -10.4; HSV augment: inactive; ABCB1 inh: 7.7

How did Cc1ccc2cc(CCl)c(Cl)nc2c1 do in these assays?
NCF1 inh: -10.4; Furin inhibitor: -15.4; HSV augment: inactive

How did CC(=O)Nc1ccc(C(=O)Nc2nc(-c3ccccn3)cs2)cc1 do in these assays?
ABCG2 block: -3.5; NCF1 inh: -3.8; Arbovirus inh: 34.5*; Furin inhibitor: -21.3; HSV augment: inactive; ABCB1 inh: -1.3

How did Oc1c(Br)cc(C2N=C(c3ccccc3)NO2)cc1Br (stereo not drawn) do in these assays?
ABCG2 block: 4.5; NCF1 inh: -7.2; Arbovirus inh: 33.1*; Furin inhibitor: -21.1; HSV augment: inactive; ABCB1 inh: 0.4

What do the screens show for `O=C(Cc1ccccc1)Nc1ccc(NC(=O)c2cccs2)cc1Cl`?
ABCG2 block: 1.4; NCF1 inh: 0.9; Arbovirus inh: -7.4; Furin inhibitor: -12.3; HSV augment: inactive; ABCB1 inh: -0.3

Results for Cn1nc(N)c2c(-c3ccc(Cl)cc3)c(C#N)c(N)nc21 ?
ABCG2 block: 9.3; NCF1 inh: 62.3*; Arbovirus inh: -1.8; Furin inhibitor: 6.5; HSV augment: inactive; ABCB1 inh: 10.7

How did CCC(=C(c1ccc(OC)cc1)c1ccc(OC)cc1)c1cn(CC(O)CN2CCN(C)CC2)c2ccccc12 (stereo not drawn) do in these assays?
ABCG2 block: 3.5; NCF1 inh: 77.7*; Arbovirus inh: -35.9; Furin inhibitor: -16.9; ABCB1 inh: 3.3

How did CCOc1ccc(N=Nc2c(=O)[nH]n3c(=O)cc(C)[nH]c23)cc1 do in these assays?
ABCG2 block: -0.1; NCF1 inh: -34.9; Arbovirus inh: -6.1; Furin inhibitor: 2.7; HSV augment: inactive; ABCB1 inh: 0.0

Results for CCn1c(C)c(CCC(=O)O)c(=O)n2nc(-c3ccccc3OC)cc12 ?
ABCG2 block: 4.8; NCF1 inh: -7.9; Arbovirus inh: 7.7; Furin inhibitor: 26.6*; HSV augment: inactive; ABCB1 inh: 0.8

How did COc1ccc(C(=O)Nc2cc(Cl)ccc2C(=O)O)cc1 do in these assays?
ABCG2 block: -2.4; NCF1 inh: 5.4; Arbovirus inh: 47.4*; Furin inhibitor: -20.4; HSV augment: inactive; ABCB1 inh: -1.5

Results for COc1c(Cl)cc(C(=O)Nc2ccccc2C(=O)O)cc1Cl ?
ABCG2 block: 0.8; NCF1 inh: -5.6; Arbovirus inh: 61.8*; Furin inhibitor: -14.6; HSV augment: inactive; ABCB1 inh: -2.8

Results for CCOc1ccc(-n2c(N)c(C(=O)NCc3cccnc3)sc2=S)cc1 ?
ABCG2 block: 2.1; NCF1 inh: 4.8; Arbovirus inh: 5.5; Furin inhibitor: -16.0; HSV augment: inactive; ABCB1 inh: 0.6

Results for O=C(CSc1nc2ccccc2c(=O)n1Cc1ccc(Cl)cc1)NCc1cccs1 ?
ABCG2 block: 2.3; NCF1 inh: -3.8; Arbovirus inh: -6.0; Furin inhibitor: -16.8; HSV augment: inactive; ABCB1 inh: 1.6

How did Cc1cccc2cc(CN(Cc3ccco3)C(=O)Nc3cccc(C#N)c3)c(Cl)nc12 do in these assays?
ABCG2 block: 2.1; NCF1 inh: -22.3; Arbovirus inh: 7.4; Furin inhibitor: -4.6; HSV augment: inactive; ABCB1 inh: 0.7

Results for C=CCn1c(N)c(C(=O)NCc2cccnc2)sc1=S ?
ABCG2 block: 1.5; NCF1 inh: -11.0; Arbovirus inh: 77.2*; Furin inhibitor: 5.3; HSV augment: inactive; ABCB1 inh: 0.4

How did CCOc1ccccc1NC(=O)COC(=O)CC(NC(N)=O)c1ccc(Cl)cc1 (stereo not drawn) do in these assays?
ABCG2 block: 1.0; NCF1 inh: -1.3; Arbovirus inh: 5.5; Furin inhibitor: -27.9; HSV augment: inactive; ABCB1 inh: 0.2

How did Cn1ccnc1C(O)(c1ccccc1)c1nccn1C do in these assays?
NCF1 inh: 48.4*; Furin inhibitor: -8.5; HSV augment: inactive

What do the screens show for `CCCCCCNC(=O)N[C@H](C(=O)NCCC[C@H]1CN2C(=NC[C@H]2C)N1CCC(c1ccccc1)c1ccccc1)C(C)O` (stereo partly drawn)?
NCF1 inh: 87.2*; Furin inhibitor: -24.2
